Hits are enriched below; roughly 8.2% of the tested compounds scored in any of these assays.
SF-1 act = activates the human nuclear receptor SF-1; AID 522; activation, % at 10 µM; CHO-K1 Gal4-SF-1 LBD luciferase reporter; % increase over DMSO SF-1-specific signal; Q13285; actives 1.9% (n = 65,000);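 active = activation above the mean activation of all tested compounds plus 3 SD, cut at about 50% in these data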
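Assay system: CHO-K1 cells co-transfected with Gal4 DBD–human SF-1 LBD, 5xGal4 luciferase reporter / Input: 4,000 cells per well / Incubation: 20 h compound exposure at 37 °C after 1 h cell settling / Detection: SteadyLite luciferase luminescence / Control set: DMSO negative control and −SF1 background wells / Replication: one test per compound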
HePTP inhibitor = human HePTP phosphatase inhibition. P35236. recombinant HePTP phosphatase activity, OD absorbance. inhibition, % at 20 µM. actives 0.64% (n = 110,000). AID 521; in the data active = inhibition above about 50%;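 note: plate controls were vehicle for no effect and reference inhibitor for full effect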
M1 ag = M1 muscarinic receptor agonism; CHO-M1 cells, Fluo-4 calcium fluorescence, agonist mode; stronger effect = higher value; B-score at 10 µM; actives 3% (n = 64,000);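 active = fluorescence rise, raw or as B-score row- and column-corrected plate score, outside the 99.7% band of its plate's samples, either direction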
M1 antagonist = blocks the rat M1 muscarinic receptor response to acetylcholine; P08482; CHO-M1 cells, Fluo-4 calcium, ACh EC80 antagonist mode; stronger effect = lower value; B-score at 10 µM; actives 3.4% (n = 64,000); AID 628;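 active = calcium fluorescence response, raw or row-and-column corrected B-score, differing from the plate sample mean either way at a set confidence level, mostly lower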
RORA act = RORA (human) activation; P35398; CHO-K1 Gal4-RORA LBD luciferase reporter, luminescence; percent increase over mock-subtracted basal signal; activation, % at 10 µM; actives 1.5% (n = 65,000); AID 560;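 active = activation above the mean of all tested compounds plus 3 SD, cut at about 49% in these data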;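 note: 0% = DMSO-treated RORA cells and 100% = added signal equal to DMSO minus mock-transfected cells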
Target sequence (P35398 whole entry, looked up, the tested form may be a part): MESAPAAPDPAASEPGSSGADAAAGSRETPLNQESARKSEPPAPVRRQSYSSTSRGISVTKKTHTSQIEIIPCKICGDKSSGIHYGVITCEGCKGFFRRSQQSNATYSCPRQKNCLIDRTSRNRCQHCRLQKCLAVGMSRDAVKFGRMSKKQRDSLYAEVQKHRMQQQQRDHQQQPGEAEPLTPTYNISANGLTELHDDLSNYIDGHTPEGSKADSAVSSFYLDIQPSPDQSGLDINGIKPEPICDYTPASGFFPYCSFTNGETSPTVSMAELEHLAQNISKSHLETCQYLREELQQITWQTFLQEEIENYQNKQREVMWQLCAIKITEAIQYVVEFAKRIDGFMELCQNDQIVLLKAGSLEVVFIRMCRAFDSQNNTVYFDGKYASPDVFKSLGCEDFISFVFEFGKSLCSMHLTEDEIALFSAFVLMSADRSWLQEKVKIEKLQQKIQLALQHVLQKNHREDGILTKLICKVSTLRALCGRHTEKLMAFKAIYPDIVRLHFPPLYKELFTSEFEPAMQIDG
D1 mod = allosterically modulates the human D1 dopamine receptor; actives 5.9% (n = 58,000); B-score at 10 µM; HEK293 D1, CRE-luciferase, dopamine EC30 potentiation; actives deviate in either direction; AID 641;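 active = luminescence count or its row- and column-corrected plate score outside the 99.7% band of the plate's sample wells, on either side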
* hit, by the source's call; x = no result shown.

SMILES	SF-1 act	HePTP inhibitor	M1 ag	M1 antagonist	RORA act	D1 mod
CCCn1c(SCC(N)=O)nc2c(c1=O)C1(CCCC1)Cc1ccccc1-2	-11.4	5.2	0.199	0.38	-2.5	x
Nn1c(SCc2ccccc2)nnc1-c1ccco1	-21.5	-8.2	-0.422	1.06	6.8	-0.475
CCN(C(=O)CSc1nc2nc(C)cc(C)n2n1)c1ccccc1	-14.6	-1.9	0.0755	-0.00255	-22.3	-0.0165
O=C(Cn1cnc2ccccc2c1=O)Nc1ccc2c(c1)OCCO2	59.1*	12.6	0.284	-1.23	42.4	-0.505
Cc1noc(C)c1C(=O)OCC(=O)c1ccc[nH]1	14.1	5.4	-0.609	-1.2	18.5	0.363
CCOC(=O)N1CCN(C(=O)CSCc2nc(-c3ccccc3C)oc2C)CC1	-3.2	10.5	-1.9	-0.366	-9.2	-0.125
Cn1c(C(=O)NCc2ccccn2)cc2c(=O)n3ccccc3nc21	60.6*	x	-0.000423	0.0598	52.9*	0.0433
CCCCNC(=O)C1CCN(S(=O)(=O)c2cnc[nH]2)CC1	20.0	-6.1	-0.774	-0.313	2.5	-0.131
O=C(Nc1nc(-c2ccc3c(c2)OCO3)cs1)C1CC1	51.1*	-4.1	-0.682	-1.01	72.3*	-0.653
Cn1c(-c2ccc(Br)o2)nc2cc(Br)ccc21	89.2*	9.8	0.588	0.479	39.3	-0.163
Cc1cc(C)n(-c2cccc3cccnc23)n1	-6.5	-2.3	0.533	0.18	4.7	-0.0407
COc1ccccc1Nc1nc(N)nc(CN2CCCCCC2)n1	-1.1	4.3	-0.0201	-0.0651	-14.1	1.15
CCOC(=O)CCc1c(C)c(C#N)c2nc3ccccc3n2c1-n1ccnc1	3.5	7.5	-1.11	-0.486	13.9	0.192
CCOC(=O)CSc1nc2ccccc2c(=O)n1NC(=O)c1ccccc1	56.0*	2.4	0.509	-0.052	1.6	0.268
COc1nc(-c2ccccc2)ccc1-c1noc(C)n1	45.0	0.4	0.126	-1.03	23.1	1.2
Cc1ccc(CN(Cc2cc3cccc(C)c3[nH]c2=O)C(=O)N(C)C)cc1	7.8	-4.0	0.171	0.466	-10.9	-0.352
O=C(NCc1ccco1)Nc1ccc(Br)cc1Cl	59.5*	6.0	x	x	57.2*	-0.747
CCOc1ccc(C(=O)N2CCc3ccccc3C2)cc1OCC	x	-7.1	x	x	x	x
COc1cc(CO)cc(Br)c1OCc1cccnc1	0.1	16.4	x	x	22.6	-3.14*
Cc1c(NS(=O)(=O)c2ccc3c(c2)n(C)c(=O)n3C)c(=O)n(-c2ccccc2)n1C	3.5	9.9	-0.824	-0.27	1.3	0.794
Cc1csc(NC(=O)CCn2c(=O)sc3ccccc32)n1	3.4	-6.6	-0.252	-0.751	2.8	x
C/C(=N\Nc1c(Cl)cc(Cl)cc1Cl)c1ccccn1	x	-0.9	x	x	x	x
CC1CCC(NC(=O)CN2C(=O)C3CCCN3c3ncc(Cl)cc32)CC1 (stereo not given)	2.0	1.7	1.11	-0.311	-0.3	0.0562
COc1ccc(-c2nn3c(-c4cccc(C)c4)nnc3s2)cc1OC	-19.3	-8.6	0.277	0.527	-9.4	16.7*
Cc1c(C(=O)NCc2cccnc2)oc2ccc(S(=O)(=O)N3CCCCC3)cc12	-7.2	5.5	2.06	-0.365	-8.7	-0.448
SMILES	SF-1 act	HePTP inhibitor	M1 ag	M1 antagonist	RORA act	D1 mod
COc1cc(S(=O)(=O)N2CCCCC2)ccc1NC=O	x	10.2	-0.357	0.435	x	-4.25*
COc1cc(C(=O)N2CCN(C)CC2)c([N+](=O)[O-])cc1OC	x	6.0	x	x	x	x
COc1ccc(C(=O)NCC2(c3ccccc3)CCCC2)cc1	x	10.1	x	x	x	x
Cn1ccnc1SCC(=O)c1ccc(Cl)cc1	x	7.2	x	x	x	x
COc1ccccc1-c1nnc2sc(-c3ccc(N(C)C)cc3)nn12	-63.8	3.9	-0.166	-0.771	-56.8	7.47*
Cc1cccc2cc(CN(CC3CCCO3)S(=O)(=O)c3ccccc3)c3nnnn3c12 (stereo not given)	9.9	8.7	-0.152	0.0231	-11.1	0.0827
CCOC(=O)Cn1nc(-c2ccccc2)nc1-c1ccccc1	24.8	1.8	1.11	-0.00438	19.7	-3.52*
COCCCNS(=O)(=O)c1ccc2c(c1)CCN2C(C)=O	13.6	8.6	-0.846	-0.359	-0.6	-0.165
CCOc1ccc(-c2cc(C)n3nc(C(=O)Nc4ccc(C(C)=O)cc4)cc3n2)cc1	x	94.0*	x	x	x	x
COc1ccccc1S(=O)(=O)Cc1ccc(C(=O)N2CCCC2)o1	4.1	4.5	-0.986	0.208	12.6	0.231
Cc1ccc2cc(CCNC(=O)c3ccco3)c(=O)[nH]c2c1C	63.3*	3.2	-0.509	0.221	50.9*	-1.63
Cc1cc(C)c2nc3s/c(=C/c4cccn4-c4ccc([N+](=O)[O-])cc4)c(=O)n3c2c1	x	84.7*	x	x	x	x
CCOc1cc(NC(=O)c2ccco2)c(OCC)cc1NC(=O)c1cc(OC)c(OC)c(OC)c1	-8.5	8.0	2.87	-1.21	-5.6	-4.97*
CCCC1=NN2C(=N)/C(=C/c3ccc(-c4ccc([N+](=O)[O-])cc4Br)o3)C(=O)N=C2S1	x	75.9*	x	x	x	x
CCc1nnc(NC(=O)c2ccc(OC)cc2OC)s1	-3.3	9.3	0.832	0.766	-1.5	-4.83*
CC1(C)CC(=O)C(C=Nc2ccccc2)=C(O)C1	63.9*	2.1	0.658	0.0576	6.3	-0.462
CCC(=O)Nc1nc2ccc3nc(C)sc3c2s1	56.4*	0.2	0.356	0.0613	81.8*	0.0398
O=C1/C(=C/c2ccc(-c3ccc([N+](=O)[O-])cc3)o2)SC(=S)N1Cc1ccco1	x	63.6*	x	x	x	x
Cc1cccc(NC2=NCC(=O)N2Cc2ccccc2)c1	-0.5	2.3	-0.0566	-0.15	-2.9	0.843
Cc1cc(C)c2nc(N3CCCC(C(=O)N4CCC(C(N)=O)CC4)C3)sc2c1 (stereo not given)	11.7	13.4	-0.834	0.663	1.0	-4.15*
CCOC(=O)CNC(=O)CSc1ncnc2c1cnn2-c1ccccc1	-23.7	-6.4	-1.19	-0.936	29.0	-0.863
O=C(NCCN1CCOCC1)/C(=C/c1ccc(Cl)cc1)NC(=O)c1ccccc1	x	-3.4	x	x	x	x
CC(C)Oc1ccc(C2CC(=O)NC3=C2C(=O)CCC3)cc1 (stereo not given)	-14.9	4.3	0.666	-1.37	-21.5	-5.39*
COc1ccc2[nH]c3nc(SCc4nnc(-c5ccccc5)o4)nnc3c2c1	22.7	0.4	0.0393	-0.0169	22.3	0.121
CCCC(c1nnnn1Cc1ccc(OC)cc1)N1CCN(c2ccccc2OC)CC1 (stereo not given)	-11.8	3.7	1.82	-0.782	1.2	-0.0367
SMILES	SF-1 act	HePTP inhibitor	M1 ag	M1 antagonist	RORA act	D1 mod
O=C1CSC(=NC(=O)c2ccccc2)N1	-1.1	0.7	-0.467	0.308	-26.9	-0.777
O=C(NCCN1CCN(c2ccccc2F)CC1)C1CCCN(S(=O)(=O)c2cnc[nH]2)C1 (stereo not given)	7.8	-1.8	0.568	0.58	19.4	-3.23*
O=C1OC(c2ccc(Cl)cc2)=C/C1=C\c1ccco1	x	50.8*	x	x	x	x
Cc1oc(-c2nc3ccccc3n2C)cc1C(=O)c1ccccc1	-21.5	9.4	-0.838	-1.87	-32.2	-3.77*
Cc1oc2c(CN3CCCC3)c(O)ccc2c(=O)c1-c1ccccc1	13.4	5.5	3.2*	-0.00374	4.5	-0.932
CSc1nc2ccc3nc(NC(=O)c4cccs4)sc3c2s1	64.1*	3.7	-0.697	0.411	38.7	-1.47

From PubChem BioAssay
